In article PMC4371170 (Learning & Memory, 2015):

Legend:
[1] = tested on: C57BL/6J mice; assay type: in vivo; conditions: 10 mg/kg IP after extinction training
Outline: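 Adult male C57BL/6J mice, 8–12 wk, group-housed 1 wk at 24°C on a 12-h light–dark cycle with food and water ad libitum, tested in the light phase. At 48 h after fear conditioning, three CS trials in a novel Context B (Plexiglas over shock bars, red light, 1% ammonium hydroxide) were averaged to assign groups (n = 12/group) matched for freezing. Extinction training followed 24 h later. Retention tests of 15 CS trials were run 24 and 48 h later, with freezing to the CS scored automatically.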

[2] = tested on: C57BL/6J mice; assay: Open-field test; assay type: in vivo; conditions: 10 mg/kg IP
[3] = tested on: lysine 8 on H4; conditions: site regulated by HDAC3; ref Malvaez et al. 2013; cited from earlier work
[4] = tested on: C57BL/6J mice; assay: Extinction retention tests after drug without extinction training; assay type: in vivo; conditions: 10 mg/kg IP without extinction training
[5] = 10 mg/kg IP, mouse
[6] = tested on: other HDACs besides HDAC1, HDAC2, HDAC3, and HDAC10; assay: HDAC inhibitory potency against all 11 HDAC enzymes, remaining enzymes; assay type: biochemical; conditions: serial dilution starting at 20 μM
[7] = tested on: global histone H3 acetylation; assay: Immunocytochemistry of global histone H3 acetylation in BLA and dentate gyrus; assay type: in vivo, mice; conditions: 10 mg/kg IP, 1 h after administration, qualitative
Outline: (§1)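 Mice received vehicle or test compound at 10 mg/kg IP (n = 2/group). They were perfused 1 h after dosing and brain tissue was processed for immunocytochemistry. Global acetyl-H3 or acetyl-H4 immunofluorescence was imaged with DAPI counterstain in the basolateral amygdala and hippocampal dentate gyrus. Assessment was qualitative, from photomicrographs of colocalization.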

[8] = tested on: global histone H4 acetylation; assay: Immunocytochemistry of global histone H4 acetylation in BLA and dentate gyrus; assay type: in vivo, mice; conditions: 10 mg/kg IP, 1 h after administration, qualitative
Outline: as §1

[9] = tested on: HAT activity; conditions: ref Nair et al. 2001; cited from earlier work

Row | SMILES | effect on consolidation of cued fear extinction [1] | effect of drug on time spent in the center ([2]; F(2,23) = 0.22, NS) | effect of drug on distance traveled ([2]; F(2,23) = 1.06, NS) | acetylation of lysine 8 on H4 [3] | nonspecific effect on extinction retention [4] | brain penetrance compared with RGFP963 [5] | crossing of the blood brain barrier [5] | time of maximum brain concentration post-drug administration [5] | inhibition of any other HDACs [6] | global acetylation of histone H3 in the BLA ([7]; compared with vehicle) | global acetylation of histone H3 in the dentate gyrus [7] | global H4 acetylation in the BLA [8] | global acetylation of histone H4 in the dentate gyrus [8] | effect on HAT activity [9]
1 | Nc1cc(F)ccc1NC(=O)/C=C/c1cnn(C/C=C/c2ccccc2)c1 [RGFP966] | no effect | No significant effect | No significant effect | enhance acetylation | does not nonspecifically enhance extinction retention | lower brain penetrance | able to cross the blood brain barrier | 15 min | did not inhibit | seems to increase | seem to decrease | Neither RGFP966 nor RGFP963 appear to alter | seem to decrease | 
2 | CC(/C=C/C(=O)NO)=C\[C@@H](C)C(=O)c1ccc(N(C)C)cc1 [trichostatin A] |  |  |  |  |  |  |  |  |  |  |  |  |  | inhibition of HAT activity
